Laboratory results taken from ChEMBL document CHEMBL5136969, “A niclosamide-tobramycin hybrid adjuvant potentiates cefiderocol against P. aeruginosa” (2021).
Converted amounts (≈) assume the structure as drawn. The source made the active and inactive calls.

Legend:
[1] = test system: Pseudomonas aeruginosa; assay: Antibacterial activity against MDR clinical isolate Pseudomonas aeruginosa PA259 assessed as reduction in bacterial growth after 18 hrs by microbroth dilution method; type: functional
Summary of the method: (§1)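 CLSI broth microdilution. Overnight cultures were adjusted in saline to 0.5 McFarland, diluted 1:50 in Mueller-Hinton broth (MHB), and inoculated at about 5 × 10^5 CFU/mL. Agents were 2-fold serially diluted in MHB, mixed 1:1 with inoculum, and held at 37 °C for 18 h. MIC was the lowest concentration with no visible turbidity, confirmed at 590 nm.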

[2] = test system: Pseudomonas aeruginosa; assay: Potentiation of ciprofloxacin-induced antibiotic activity against Pseudomonas aeruginosa PAO1 assessed as MIC fold reduction at 8 ug/ml after 18 hrs by microbroth dilution method; type: functional; details: dose 8 µg/ml
Summary of the method: (§2)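 Adjuvant held at a fixed 8 μg/mL while the antibiotic was 2-fold serially diluted in Mueller-Hinton broth (MHB), per CLSI microbroth dilution. Overnight cultures were adjusted in saline to 0.5 McFarland, then diluted 1:50 in MHB to about 5 × 10^5 CFU/mL final, and incubated 18 h at 37 °C. MIC was the lowest concentration with no visible turbidity, confirmed at 590 nm. Fold potentiation = MIC alone / MIC with adjuvant.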

[3] = test system: Pseudomonas aeruginosa; assay: Antibacterial activity against Pseudomonas aeruginosa PAO1 assessed as reduction in bacterial growth after 18 hrs by microbroth dilution method; type: functional; summary of the method: as §1
[4] = test system: Pseudomonas aeruginosa; assay: Potentiation of chloamphenicol-induced antibiotic activity against Pseudomonas aeruginosa PAO1 assessed as MIC fold reduction at 8 ug/ml after 18 hrs by microbroth dilution method; type: functional; details: dose 8 µg/ml; summary of the method: as §2
[5] = test system: Escherichia coli; assay: Potentiation of doxycycline-induced antibiotic activity against Escherichia coli ATCC 25922 assessed as MIC fold reduction at 8 ug/ml after 18 hrs by microbroth dilution method; type: functional; details: dose 8 µg/ml; summary of the method: as §2
[6] = test system: Pseudomonas aeruginosa; assay: Potentiation of ceftazidime-induced antibiotic activity against […] Pseudomonas aeruginosa PAO1 assessed as MIC fold reduction at 8 ug/ml after 18 hrs by microbroth dilution method; type: functional, organism-based; details: dose 8.0 µg/ml; summary of the method: as §2
[7] = test system: Escherichia coli; assay: Potentiation of sulfamethoxazole-induced antibiotic activity against Escherichia coli ATCC 25922 assessed as MIC fold reduction at 8 ug/ml after 18 hrs by microbroth dilution method; type: functional; details: dose 8 µg/ml
[8] = test system: Pseudomonas aeruginosa; assay: Antibacterial activity against MDR clinical isolate Pseudomonas aeruginosa PA101885 assessed as reduction in bacterial growth after 18 hrs in presence of cefiderocol by microbroth dilution method; type: functional
Summary of the method: (§3)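 Checkerboard in MHB (iron-replete, not iron-depleted CAMHB). Cefiderocol was 2-fold serially diluted along one axis and the adjuvant along the other. Inoculum was 0.5 McFarland diluted 1:50, about 5 × 10^5 CFU/mL final. Incubation was 18 h at 37 °C, with turbidity read visually and confirmed at 590 nm. FIC was the MIC in combination over the MIC alone for each agent, and the FIC index was their sum. Cut-offs were ≤0.5 synergy, >0.5–4 additive, >4 antagonism.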

[9] = test system: Acinetobacter baumannii; assay: Antibacterial activity against Acinetobacter baumannii AB031 assessed as reduction in bacterial growth after 18 hrs by microbroth dilution method; type: functional
Summary of the method: (§4)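 CLSI microbroth dilution in MHB. Overnight cultures were adjusted to 0.5 McFarland in saline, diluted 1:50, and inoculated at about 5 × 10^5 CFU/mL. Agents were 2-fold serially diluted and incubated 18 h at 37 °C. MIC is the lowest concentration without visible turbidity, confirmed by absorbance at 590 nm. Medium with and without cells served as controls.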

[10] = test system: Pseudomonas aeruginosa; assay: Potentiation of novobiocin-induced antibiotic activity against Pseudomonas aeruginosa PAO1 assessed as MIC fold reduction at 8 ug/ml after 18 hrs by microbroth dilution method; type: functional; details: dose 8 µg/ml
[11] = test system: Acinetobacter baumannii; assay: Antibacterial activity against Acinetobacter baumannii LAC-4 assessed as reduction in bacterial growth after 18 hrs by microbroth dilution method; type: functional; summary of the method: as §4
[12] = test system: Acinetobacter baumannii; assay: Antibacterial activity against Acinetobacter baumannii AB031 assessed as reduction in bacterial growth after 18 hrs in presence of cefiderocol by microbroth dilution method; type: functional
Summary of the method: (§5)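 Checkerboard in Mueller-Hinton broth: cefiderocol 2-fold diluted on one axis, adjuvant 2-fold on the other. Overnight cultures were adjusted to 0.5 McFarland in saline, diluted 1:50 in MHB, and inoculated at about 5 × 10^5 CFU/mL. Incubation was 18 h at 37 °C. Turbidity was read visually and confirmed at 590 nm. FIC index = FIC of antibiotic + FIC of adjuvant; ≤0.5 synergy, >4 antagonism.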

[13] = test system: Acinetobacter baumannii; assay: Potentiation of pleuromutilin-induced antibiotic activity against Acinetobacter baumannii ATCC 17978 assessed as MIC fold reduction at 8 ug/ml after 18 hrs by microbroth dilution method; type: functional; details: dose 8 µg/ml
[14] = test system: Acinetobacter baumannii; assay: Potentiation of sulfamethoxazole-induced antibiotic activity against Acinetobacter baumannii ATCC 17978 assessed as MIC fold reduction at 8 ug/ml after 18 hrs by microbroth dilution method; type: functional; details: dose 8 µg/ml
[15] = test system: Pseudomonas aeruginosa; assay: Antibacterial activity against MDR clinical isolate Pseudomonas aeruginosa PA260 assessed as potentiation of cefiderocol antibacterial activity by measuring FIC index after 18 hrs by microbroth dilution method; type: functional
Summary of the method: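 Checkerboard in MHB. Cefiderocol was 2-fold serially diluted along one axis and the adjuvant along the other. Inoculum was prepared from 0.5 McFarland saline suspensions diluted 1:50 in MHB, giving about 5 × 10^5 CFU/mL final. Plates ran 18 h at 37 °C, with turbidity confirmed at 590 nm. FIC = combination MIC ÷ MIC alone for each agent, and FIC index = sum of both. Interpretation: ≤0.5 synergy, >0.5–4 additive, >4 antagonism.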

[16] = test system: Pseudomonas aeruginosa; assay: Potentiation of sulfamethoxazole-induced antibiotic activity against Pseudomonas aeruginosa PAO1 assessed as MIC fold reduction at 8 ug/ml after 18 hrs by microbroth dilution method; type: functional; details: dose 8 µg/ml
[17] = test system: Acinetobacter baumannii; assay: Potentiation of minocycline-induced antibiotic activity against Acinetobacter baumannii ATCC 17978 assessed as MIC fold reduction at 8 ug/ml after 18 hrs by microbroth dilution method; type: functional; details: dose 8 µg/ml; summary of the method: as §2
[18] = test system: Escherichia coli; assay: Potentiation of piperacilin-induced antibiotic activity against Escherichia coli ATCC 25922 assessed as MIC fold reduction at 8 ug/ml after 18 hrs by microbroth dilution method; type: functional; details: dose 8 µg/ml
[19] = test system: Pseudomonas aeruginosa; assay: Potentiation of fosfomycin-induced antibiotic activity against Pseudomonas aeruginosa PAO1 assessed as MIC fold reduction at 8 ug/ml after 18 hrs by microbroth dilution method; type: functional; details: dose 8 µg/ml; summary of the method: as §2
[20] = test system: Enterobacter cloacae; assay: Antibacterial activity against Enterobacter cloacae 118564 assessed as reduction in bacterial growth after 18 hrs in presence of cefiderocol by microbroth dilution method; type: functional; summary of the method: as §5
[21] = test system: Enterobacter cloacae; assay: Antibacterial activity against Enterobacter cloacae 118564 assessed as reduction in bacterial growth after 18 hrs by microbroth dilution method; type: functional; summary of the method: as §4
[22] = test system: Pseudomonas aeruginosa; assay: Antibacterial activity against MDR clinical isolate Pseudomonas aeruginosa PA264 assessed as potentiation of cefiderocol antibacterial activity by measuring FIC index after 18 hrs by microbroth dilution method; type: functional; summary of the method: as §3
[23] = test system: Enterobacter cloacae; assay: Antibacterial activity against Enterobacter cloacae 117029 assessed as reduction in bacterial growth after 18 hrs in presence of cefiderocol by microbroth dilution method; type: functional; summary of the method: as §5
[24] = test system: Pseudomonas aeruginosa; assay: Potentiation of cefiderocol-induced antibiotic activity against MDR clinical isolate Pseudomonas aeruginosa PA264 assessed as MIC fold reduction at 8 ug/ml after 18 hrs by microbroth dilution method; type: functional, organism-based; details: dose 8.0 µg/ml
Summary of the method: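 Initial screen in MHB using a fixed 8 μg mL−1 of adjuvant combined with each antibiotic under 2-fold dilution. Broth microdilution used about 5 × 10^5 CFU/mL at 37 °C for 18 h, with visible turbidity read and confirmed at 590 nm. Fold-potentiation = antibiotic MIC alone ÷ antibiotic MIC with adjuvant.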

NC[C@H]1O[C@H](O[C@H]2[C@H](OCCCCc3cn(-c4ccc(NC(=O)c5cc(Cl)ccc5O)cc4)nn3)[C@@H](O[C@H]3O[C@H](CO)[C@@H](O)[C@H](N)[C@H]3O)[C@H](N)C[C@@H]2N)[C@H](N)C[C@@H]1O
MIC [1]: > 128 µg/mL
fold change (FC) [2]: 4
MIC [3]: 64 µg/mL (≈ 76.5 µM)
fold change (FC) [4]: 4
fold change (FC) [5]: 4
Activity [6]: Active
fold change (FC) [7]: 4
MIC [8]: 2 µg/mL
MIC [9]: > 128 µg/mL
fold change (FC) [10]: 4
MIC [11]: > 128 µg/mL
MIC [12]: 0.25 µg/mL
fold change (FC) [13]: 4
fold change (FC) [14]: 4
FIC [15]: 0.063
fold change (FC) [16]: 4
fold change (FC) [17]: 4
fold change (FC) [18]: 4
fold change (FC) [19]: 4
MIC [20]: 0.25 µg/mL
MIC [21]: > 128 µg/mL
FIC [22]: 0.125
MIC [23]: 4 µg/mL
Activity [24]: Active
